Screens (PubChem BioAssay)
L major viab = Leishmania major promastigote growth inhibition. 200,000 tested, 9% active. inhibition, % at 10 µM. Leishmania major promastigotes, resazurin fluorescence viability; in the data active means inhibition above about 50%;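 further: promastigotes grown with compound for 44 hours at 28 °C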
PMI activator = increases human mannose-6-phosphate isomerase activity. P34949. purified human PMI, coupled resazurin fluorescence, 20 min; hits give high values; 1 = vehicle control, 0 substrate-free wells. activation factor at 20 µM. 190,000 tested, 0.005% active;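 active means activation factor of 2 or more at 20 µM, relative to plate controls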
Target sequence (P34949 whole entry, looked up): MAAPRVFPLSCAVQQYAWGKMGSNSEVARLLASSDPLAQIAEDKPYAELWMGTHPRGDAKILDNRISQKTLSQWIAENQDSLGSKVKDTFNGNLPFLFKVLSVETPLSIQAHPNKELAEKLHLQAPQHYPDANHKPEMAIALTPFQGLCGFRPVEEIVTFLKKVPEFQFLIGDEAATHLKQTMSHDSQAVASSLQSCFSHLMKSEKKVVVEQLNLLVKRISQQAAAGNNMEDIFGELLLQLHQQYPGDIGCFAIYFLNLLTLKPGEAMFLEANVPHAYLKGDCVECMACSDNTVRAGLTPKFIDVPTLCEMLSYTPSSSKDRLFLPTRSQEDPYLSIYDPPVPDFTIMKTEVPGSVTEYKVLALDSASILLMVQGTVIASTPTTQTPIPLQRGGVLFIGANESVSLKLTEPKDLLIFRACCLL
bCat KO growth = beta-catenin-lacking colon tumor cell growth suppression | 140,000 tested, 1.5% active | HCT116 beta-catenin knockout viability, CellTiter-Glo, 60 h; hits give low values | viability, % at 10 µM | AID 818;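 active means viability at or under a set limit, the compound median less 4 SD, cut at about 6% in these data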;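 further: 0% = Hyamine 1622 control at 20 µM and 100% = untreated cell control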
PMI act hi M6P = activators of human phosphomannose isomerase at near-saturating mannose 6-phosphate; 190,000 tested, 0.34% active; activation factor at 20 µM; P34949; AID 1216; coupled PMI enzyme assay, resazurin fluorescence, 20 min; hits give high values; 1 = untreated enzyme, 0 = substrate-free blank;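 active means activation factor of 2 or more at 20 µM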
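Material: human phosphomannose isomerase with PGI, G6PDH, diaphorase coupling enzymes. Quantity: 15 ng/mL PMI. Medium: HEPES pH 7.4 buffer with MgCl2 and Tween-20. Reagent: Near-saturating mannose-6-phosphate, 1.0 mM. Compound: 20 µM single dose. Times: enzyme reaction with compound 20 min at room temperature. Detection: resorufin fluorescence at Ex 544/Em 590 nm.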
HCT116 PTEN-null = PTEN-deleted cell growth suppression; AID 827; viability, % at 10 µM; HCT116 PTEN-null viability, CellTiter-Glo, 60 h; hits give low values; 140,000 tested, 1.2% active;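 active means viability at or below a set limit, 4 SD under the median of all tested compounds, cut at about 3.7% in these data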;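 further: PTEN knockout HCT116 line with beta catenin targeted HCT116 as companion control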
* marks the source's active call; other numbers are inactive results; / = no result shown. Shown are actives, neighbours in structure and some others; about 9.6% of the full set was active somewhere.

SMILES | L major viab | PMI activator | bCat KO growth | PMI act hi M6P | HCT116 PTEN-null
O=S(=O)(c1ccc(NC2CCCc3ccccc32)nc1)N1CCOCC1 (configuration not stated) | 4 | 1 | 83 | 0.9 | 82
OCC1(CCc2ccccc2)CCN(Cc2ccc(OC(F)F)cc2)CC1 | 82* | 1 | / | 1.1 | /
COC(=O)C(C)N(C(=O)c1ccc(C(=O)c2ccccc2)cc1)c1c(C)cccc1C (configuration not stated) | 99* | 0.9 | 50 | 1 | 45
CS(=O)(=O)c1ccc2nc(NC(=O)C3CCCO3)sc2c1 (configuration not stated) | -7 | / | / | / | /
CC1CCCC(C)N1/N=C/c1ccc(N(C)C)cc1 (configuration not stated) | 2 | 0.9 | / | 0.9 | /
O=C(Nc1cccc(F)c1)NC1CC2CCCC(C1)N2C1CC1 (configuration not stated) | 16 | 1.1 | 101 | 1.1 | 108
COc1cc(/C=C(\NC(C)=O)C(=O)Nc2ccc(NC(C)=O)cc2)ccc1OC(C)=O | 57* | 1 | 103 | 1 | 103
CC1(C)CC(=O)C2=C(C1)C(c1cn(-c3ccccc3)nc1-c1ccccc1)C(C#N)=C(N)O2 (configuration not stated) | 79* | 0.8 | 26 | 0.9 | 19
O=c1cc(CN2CCN(S(=O)(=O)c3ccccc3[N+](=O)[O-])CC2)nc2sccn12 | 14 | 1 | / | 1 | /
O=C(COc1cccc2cccnc12)N/N=C1\SCC(=O)N1CCc1ccccc1 | 1 | 1 | / | 1.1 | /
CC1(CC(=O)Nc2ccccc2)NC(=S)N(c2ccccc2)N1 (configuration not stated) | -5 | 1.3 | / | 1.1 | /
O=C1N/C(=C\c2ccc(O)cc2)C(=O)c2ccccc21 | 100* | 0.9 | 5.8* | 0.6 | 7
CC[n+]1c(/C=C2\C=C(C)CC(C)(C)C2)sc2ccccc21 | 100* | 1.2 | 42 | 1.7 | 16
COc1ccc(S(=O)(=O)N2CCN(c3ccccc3OC)CC2)cc1OC | 4 | 0.8 | 84 | 0.9 | 84
CCCCOc1ccc(CSC2=NCCN2)cc1[N+](=O)[O-] | 95* | 1 | 52 | 1 | 69
CCCN(CC(=O)Nc1ccccc1Br)CC(=O)Nc1ccc(F)c(F)c1F | 9 | 0.9 | 59 | 0.9 | 50
CC(NC(=O)C(Cc1ccccc1)N1C(=O)C2C3CCC(C3)C2C1=O)c1ccccc1 (configuration not stated) | 39 | 1 | 92 | 0.8 | 91
CCCCCn1c(=O)[nH]c2cc(C(=O)NCCCN3CCC(C)CC3)ccc2c1=O | 58* | 0.9 | 15 | 0.9 | 34
Cc1ccc(-c2nc3ccccn3c2NC(=O)c2ccco2)cc1 | -3 | 1.2 | 90 | 1.2 | 86
O=S(=O)(NCCCN1CCN(c2ccccc2F)CC1)c1cccc2cccnc12 | 11 | 1 | 65 | 0.9 | 70
CCOC(=O)c1sc(Nc2nc3c(F)cccc3s2)cc1C | 78* | 1.3 | 85 | 1.3 | 91
COc1ccc(Br)cc1CNC(=O)Nc1cccs1 | 54* | 0.9 | 98 | 1 | 89
COc1ccc(C/C(C)=N/NC(=S)Nc2ccccc2)cc1 | 31 | 0.7 | 97 | 0.8 | 104
Cc1ccc(-n2c(SCc3cn4ccsc4n3)nc3ccccc3c2=O)cc1 | 85* | 1 | 85 | 0.9 | 77
OCCNC(=S)NCCc1ccccc1 | -8 | 1.1 | 94 | 1.1 | 92
SMILES | L major viab | PMI activator | bCat KO growth | PMI act hi M6P | HCT116 PTEN-null
Cc1cc(C(=O)NCCc2ccc(Cl)cc2)no1 | 0 | 1.1 | / | 1 | /
CCn1cc(CNC(=O)CCc2nnc(CCC3CCCCC3)o2)cn1 | -6 | / | / | / | /
CN1CCC(N(C)C(=O)/C=C/c2cn(-c3ccccc3)nc2-c2cccs2)CC1 | 101* | 1.1 | / | 1 | /
O=C1OC(/C(=C\Nc2cc(Cl)ccc2O)[N+](=O)[O-])c2ccccc21 (configuration not stated) | 16 | 0.9 | / | 0.9 | /
NC(=O)Nc1ccccc1C(=O)N1CCC(O)(c2ccc(Cl)cc2)CC1 | 4 | 1 | 98 | 1 | 92
CCN1/C(=C/c2ccc3cc(C)cc(C)c3[n+]2CC)Sc2cc(C)ccc21 | 100* | 0.8 | / | 1.1 | /
O=C(Cc1cccs1)NCCCc1ccccc1 | -3 | 1 | / | 1.1 | /
